How the values were obtained:
[1] = Inhibition of beta-lactamase AmpC
Method in brief: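 Cuvette assay with 1 nM AmpC β-lactamase and 200 µM nitrocefin, Triton X-100 at either 0.00002 or 0.1%. Compound and enzyme preincubated 5 min, then substrate added to start the reaction.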

[2] = Inhibition of chymotrypsin
Method in brief: (§1)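 Chymotrypsin (28 nM) preincubated 5 min with inhibitor, then reaction started with 200 µM N-succinyl-Ala-Ala-Pro-Phe p-nitroanilide. In the no-preincubation variant, inhibitor and substrate were mixed first and enzyme was added to start. Progress read at 410 nm.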

[3] = Inhibition of beta-lactamase AmpC in presence of 0.1% Triton X-100
Method in brief: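 Cuvette assay with 1 nM AmpC β-lactamase and 200 µM nitrocefin, Triton X-100 at either 0.00002 or 0.1%. Compound and enzyme preincubated 5 min, then substrate added to start the reaction. Nitrocefin hydrolysis read at 482 nm by UV–visible spectrophotometry at room temperature.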

[4] = Inhibition of chymotrypsin in presence of 0.1% Triton X-100; method in brief: as §1
[5] = Inhibition of malate dehydrogenase
Method in brief: (§2)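 Malate dehydrogenase (2 nM) incubated 5 min with inhibitor, then reaction started with 200 µM oxaloacetic acid plus 200 µM NADH. In the no-preincubation variant, inhibitor, oxaloacetate and NADH were mixed first and enzyme was added last. NADH consumption followed at 340 nm.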

[6] = biological target: T1, Cruzipain (Trypanosoma cruzi, UniProt P25779); experiment: Inhibition of cruzain
T1 sequence (P25779 whole entry): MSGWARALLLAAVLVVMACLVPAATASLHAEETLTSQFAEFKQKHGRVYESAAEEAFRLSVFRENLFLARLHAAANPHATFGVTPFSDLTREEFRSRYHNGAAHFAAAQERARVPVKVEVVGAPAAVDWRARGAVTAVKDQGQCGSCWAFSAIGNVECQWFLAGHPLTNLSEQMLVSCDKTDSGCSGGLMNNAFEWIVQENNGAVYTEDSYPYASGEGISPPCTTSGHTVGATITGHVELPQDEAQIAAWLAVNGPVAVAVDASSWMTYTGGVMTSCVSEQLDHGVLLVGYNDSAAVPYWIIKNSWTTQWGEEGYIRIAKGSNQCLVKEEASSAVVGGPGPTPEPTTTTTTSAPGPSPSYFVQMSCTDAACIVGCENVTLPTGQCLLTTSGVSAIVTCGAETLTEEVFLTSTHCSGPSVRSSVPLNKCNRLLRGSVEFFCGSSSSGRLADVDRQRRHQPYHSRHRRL

[7] = biological target: T1, Cruzipain; experiment: Inhibition of cruzain in presence of 0.01% Triton X-100
Method in brief: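 Recombinant cruzain (10 nM) in 0.1 M sodium acetate pH 5.5 with 5 mM DTT and 0.01% Triton X-100, substrate 2.5 µM Z-Phe-Arg-AMC. Cleavage read fluorimetrically in 96-well format, excitation 355 nm, emission 460 nm.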

[8] = Inhibition of malate dehydrogenase in presence of 0.1% Triton X-100; method in brief: as §2

| SMILES | IC50 [1] | IC50 [2] | Ki [1] | IC50 [3] | IC50 [4] | IC50 [5] | IC50 [6] | IC50 [7] | IC50 [8] |
| --- | --- | --- | --- | --- | --- | --- | --- | --- | --- |
| CN(C)C/C=C(\c1ccc(Br)cc1)c1cccnc1 | > 600 µM | > 600 µM |  |  |  |  |  |  |  |
| O=C(O)c1ccc2c(c1)C(=O)N(CCc1ccc(O)cc1)C2=O |  |  | 360 µM |  |  |  |  |  |  |
| CC(C)(C)OC(=O)NCCc1nnc(S(=O)(=O)Cc2ccc(Cl)cc2Cl)o1 | < 1 µM | < 1 µM |  | < 1 µM | < 1 µM | > 600 µM | 95 µM | 470 µM |  |
| Cc1ccc(C)n1C(Cc1ccccc1)C(=O)O (stereo not drawn) | 95 µM | 570 µM |  | > 600 µM | > 600 µM | 15 µM | < 1 µM | > 600 µM | > 600 µM |
| COc1ccc(-c2cc(C(=O)NCc3ccccc3)no2)cc1OC | > 600 µM | > 600 µM |  |  |  |  |  |  |  |
| O=C(O)c1ccc2c(c1)C(=O)N([C@H](Cc1ccc3ccccc3c1)C(=O)O)C2=O |  |  | 14 µM |  |  |  |  |  |  |
| O=C(O)c1ccc2c(c1)C(=O)N([C@H](Cc1c[nH]c3ccccc13)C(=O)O)C2=O |  |  | 17 µM |  |  |  |  |  |  |
| C[C@H]1[C@H]2C=C[C@@H]1[C@@H](C(=O)O)[C@@H]2c1c2ccc(=O)c(O)c-2oc2c(O)c(O)ccc12 | 70 µM | 67 µM |  | > 600 µM | > 600 µM | 18 µM | 95 µM | 45 µM | 45 µM |
| COc1cccc(-c2ccc3ncnc(NCc4ccc(OC)cc4OC)c3c2)c1 | > 600 µM | > 600 µM |  |  |  |  |  |  |  |
| N[C@@H](Cc1cc(-c2ccc(Cl)cc2Cl)cc(CP(=O)(O)O)c1O)C(=O)O | 160 µM | 270 µM |  | 220 µM | 400 µM | > 600 µM | 77 µM | 158 µM |  |
| CC(C)(C)OC(=O)NCc1nnc(S(=O)(=O)Cc2ccc(Cl)cc2Cl)o1 | < 1 µM | < 1 µM |  | < 1 µM | < 1 µM | > 600 µM | 95 µM | 410 µM | > 600 µM |
| N#Cc1cccc(-c2nc(NCc3cccnc3)c3ccccc3n2)c1 | > 600 µM | > 600 µM |  |  |  |  |  |  |  |
| O=C(O)c1ccc2c(c1)C(=O)N([C@@H](Cc1ccc(O)cc1)C(=O)O)C2=O |  |  | 158 µM |  |  |  |  |  |  |
| CC(C)CC(C(=O)O)N1C(=O)c2ccc(C(=O)O)cc2C1=O (racemic) |  |  | 1200 µM |  |  |  |  |  |  |
| c1cc2c3c(c1)c1c(n3CCNC2)CCCC1 | > 600 µM | > 600 µM |  |  |  |  |  |  |  |
| CCOC(=O)/C(C(C)=O)=C1\OC(=O)c2ccccc21 | 43 µM |  |  | 58 µM |  |  | < 600 µM | < 600 µM |  |
| CSCCC(C(=O)O)N1C(=O)c2ccc(C(=O)O)cc2C1=O (racemic) |  |  | 1300 µM |  |  |  |  |  |  |
| O=C(O)c1ccc2c(c1)C(=O)N(C(Cc1ccc(O)cc1)C(=O)O)C2=O (racemic) |  | > 10000 µM | 140 µM | 210 µM |  |  | > 10000 µM | > 10000 µM |  |
| O=C(O)c1ccc2c(c1)C(=O)N(C(Cc1ccccc1)C(=O)O)C2=O (racemic) |  |  | 210 µM |  |  |  |  |  |  |
| CS(=O)(=O)N1CCC(C(=O)N2CCC(Cc3ccccc3)CC2)CC1 | > 600 µM | > 600 µM |  | > 600 µM | > 600 µM |  |  |  |  |
| CC(C)C[C@H](N)c1nnc(S(=O)(=O)Cc2ccc(F)cc2)o1 | 600 µM | 270 µM |  | 600 µM | 170 µM | > 600 µM |  |  |  |

| SMILES | IC50 [1] | IC50 [2] | Ki [1] | IC50 [3] | IC50 [4] | IC50 [5] | IC50 [6] | IC50 [7] | IC50 [8] |
| --- | --- | --- | --- | --- | --- | --- | --- | --- | --- |
| O=C(Oc1cccnc1)c1cc2ccccc2oc1=O | 55 µM | 37 µM |  | 43 µM | 37 µM |  | 70 µM | 90 µM |  |
| S=C(S)OC1CC2CC1C1CCCC21 (stereo not drawn) | 270 µM | 270 µM |  | > 600 µM | > 600 µM | > 600 µM | 15 µM | > 600 µM |  |
| O=C(CC1(O)C(=O)Nc2cc(Cl)cc(Cl)c21)c1ccccc1O (stereo not drawn) | > 600 µM | > 600 µM |  | > 600 µM | > 600 µM |  | 73 µM | 170 µM |  |
| O=C(O)C(Cc1ccccc1)N1C(=O)c2ccccc2C1=O (racemic) |  |  | 830 µM |  |  |  |  |  |  |
| O=C(NCCc1ccccc1)C1CCCN(S(=O)(=O)c2cccc3nsnc23)C1 (stereo not drawn) | > 600 µM | 220 µM |  |  | 345 µM | > 600 µM |  |  |  |
| O=C(O)CN1C(=O)c2ccc(C(=O)O)cc2C1=O |  |  | 6900 µM |  |  |  |  |  |  |
| CCOC(=O)SC1=N/C(=C/c2ccc(N(C)C)cc2)C(=O)S1 | 60 µM | < 1 µM |  | > 600 µM | 8 µM | 200 µM | < 1 µM | 73 µM | > 600 µM |
| CCOC(=O)C1=C(c2ccccc2)NC(SCC(=O)Nc2ccc(C)cc2)=C(C#N)C1c1ccco1 (stereo not drawn) | 22 µM | < 1 µM |  | > 600 µM | > 600 µM | 5 µM | < 1 µM | 120 µM | 106 µM |
| O=C(Nc1nc2n(n1)C(c1ccccc1)C=C(c1ccccc1)N2)c1ccco1 (stereo not drawn) | < 600 µM | 7 µM |  | < 600 µM | 27 µM |  |  |  |  |
| CCCC12CN(C(=O)c3ccc(OC)cc3)CC(C)(CN(C(=O)c3ccc(OC)cc3)C1)C2=O | 15 µM | < 1 µM |  | 95 µM | > 600 µM | > 600 µM | > 600 µM | > 600 µM |  |
| COc1cccc2cc(C(=O)n3ccc(C)n3)c(=O)oc12 | 25 µM | 70 µM |  | 20 µM | 70 µM | > 600 µM | 120 µM | 106 µM |  |
| COc1cccc(-c2nccc(-n3ccnc3)n2)c1 | > 600 µM | > 600 µM |  |  |  |  |  |  |  |
| COc1cc2c(=O)n(Cc3ccco3)c(=O)n(CC(=O)c3cccc(Br)c3)c2cc1OC | > 600 µM |  |  |  |  |  |  |  |  |
| Cc1occc1C(=O)n1nnc2ccccc21 | 20 µM | < 1 µM |  | 38 µM | < 1 µM | 65 µM | 106 µM | < 600 µM | > 600 µM |
| O=C(O)c1ccc2c(c1)C(=O)N([C@H](Cc1cccc3ccccc13)c1nnn[nH]1)C2=O |  |  | 41 µM |  |  |  |  |  |  |
| CCOc1ccccc1CNC(=O)c1cc2occc2n1C | > 600 µM |  |  |  |  |  |  |  |  |
| CC(C)[C@H](NC(=O)OC(C)(C)C)c1nnc(S(=O)(=O)Cc2c(F)cccc2Cl)o1 (stereo in doubt; 1) | < 1 µM | < 1 µM |  | < 1 µM | < 1 µM | > 600 µM | < 1 µM | < 1 µM | > 600 µM |
| O=C(O)C1=CC(=C(c2ccc(O)c(C(=O)O)c2)c2ccc(O)c(C(=O)O)c2)C=CC1=O [AURINTRICARBOXYLIC ACID] | 120 µM | 184 µM |  | > 600 µM | > 600 µM | 5 µM | 53 µM | 28 µM | 30 µM |
| CC(C)[C@H](NC(=O)OC(C)(C)C)c1nnc(S(=O)(=O)Cc2c(F)cccc2Cl)o1 (stereo in doubt) |  |  |  |  |  |  | < 1 µM | < 1 µM |  |
| O=c1oc2c(O)c(O)cc3c(=O)oc4c(O)c(O)cc1c4c23 [ELLAGIC ACID] | 146 µM | 470 µM |  | > 600 µM | < 600 µM | 55 µM | 64 µM | 220 µM | 106 µM |
| CC1=C/C(=C\c2ccc3c(c2)OCO3)C(=O)S1 | > 600 µM | > 600 µM |  |  |  |  |  |  |  |
